High-throughput results (PubChem)
This is a sample that favours compounds with a hit; in the whole collection about 1.6% have one here.
Vif imaging: HIV Vif self-association inhibitors, primary screen, imaging, HEK293T, single point | HEK293T cells, Vif self-association by quenched fluorescence, 24 h | inhibition, % at 7.49 µM | 340,000 tested, 0.35% active; in the data active = inhibition above about 50%, passing the limit was not always enough
A1 inh: caspase 3/7 activation in MEF A1-2A-BIM cells, primary screen, A1 inhibitor project, cell-based, luminescence, HTS; Caspase-Glo 3/7 luminescence, 3 h; percent of clofoctol response, vehicle zero; caspase activation, % (concentration not given with the values); 330,000 tested, 0.066% active; AID 2462, 2010;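 active = over half of replicate activation scores above 10%, or exactly half above 10 with the replicate mean above 10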
TAG inh: inhibitors of triacylglycerol accumulation, primary screen, cell-based, uHTS, fluorescence, H9c2; inhibition, % at 12.5 µM; AID 651582, 2012; H9c2 cells, Nile Red lipid (TAG) fluorescence; cells loaded with 200 µM oleic acid; 230,000 tested, 0.66% active;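 active = pattern-corrected inhibition of lipid staining of at least 50% with the nuclear-stain viability signal not falling by more than 50%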;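 also: 0% = DMSO wells and 100% = triacsin C control wells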
SR-BI uptake up: activators of SR-BI mediated DiI-HDL uptake, primary screen, ldlA[mSR-BI] CHO cells, DiI fluorescence; AID 504775, 2011; activation, % at 12.5 µM; 3 h; 100 = double the neutral-control signal; 320,000 tested, 0.096% active;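 active = mean replicate activation of at least 60% and every replicate at or above 60%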;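 also: 0% = median plate neutral-control signal and 100% = twice that signal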
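system = CHO ldlA[mSR-BI] cells, LDL receptor-null, SR-BI overexpressing | medium = Ham's F12 with 0.5% BSA, HEPES 25 mM, pH 7.4 | probe or stimulus = DiI-HDL 10 µg/mL | compound dosing = single-point compound dose | incubation = compound exposure 3 h, 37 °C | technique = DiI fluorescence, bottom read | read-out = cell-associated DiI fluorescence as measure of HDL uptake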
SR-BI DiI inh: inhibitors of SR-BI mediated HDL lipid uptake, primary screen, ldlA[mSR-BI] cells, fluorescence, single point; Scavenger receptor class B member 1 (Mus musculus), Q61009; ldlA[mSR-BI] CHO cells, DiI-HDL uptake fluorescence, 3 h; inhibition, % at 12.5 µM; 320,000 tested, 0.96% active;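 active = mean replicate inhibition of at least 70% and a set share of replicates each scoring 70 or more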;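 also: 0% = median of neutral control wells and 100% = median of positive control wells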
Target sequence (Q61009 whole entry, looked up): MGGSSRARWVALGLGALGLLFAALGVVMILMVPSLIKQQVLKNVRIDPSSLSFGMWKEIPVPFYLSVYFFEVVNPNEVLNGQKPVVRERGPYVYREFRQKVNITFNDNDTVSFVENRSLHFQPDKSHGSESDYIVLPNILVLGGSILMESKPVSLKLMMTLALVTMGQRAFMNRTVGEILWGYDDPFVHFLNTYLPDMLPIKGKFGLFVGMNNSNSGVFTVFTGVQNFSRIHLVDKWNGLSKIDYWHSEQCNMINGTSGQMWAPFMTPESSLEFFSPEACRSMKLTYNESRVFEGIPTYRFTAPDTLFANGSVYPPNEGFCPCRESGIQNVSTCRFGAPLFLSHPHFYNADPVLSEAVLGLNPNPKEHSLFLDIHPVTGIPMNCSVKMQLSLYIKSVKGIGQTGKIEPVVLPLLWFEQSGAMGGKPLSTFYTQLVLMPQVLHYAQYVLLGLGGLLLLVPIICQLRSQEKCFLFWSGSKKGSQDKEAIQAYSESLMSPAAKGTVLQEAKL
TAG conf: triacylglycerol accumulation inhibitors, retest, confirmation, cell-based, single concentration, Nile Red fluorescence, H9c2. inhibition, % at 12.5 µM. H9c2 lipid accumulation; cells loaded with 200 µM oleic acid. shares compounds with TAG inh. 990 tested, 71% active;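 active = mean inhibition across replicates of 40% or more; inactive = mean inhibition below 40%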;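 also: plate controls were DMSO only wells for no effect and Triacsin C treated wells for full effect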
* hit, by the source's call.

What do the screens show for `COc1ccc(Oc2nc(-c3ccccn3)nc3ccccc23)cc1`?
Vif imaging: -1; A1 inh: -3; TAG inh: 62*; TAG conf: 53*

How did Cc1nc(Cc2nnc(SCC(=O)N3c4ccccc4NC(=O)C3(C)C)o2)cs1 do in these assays?
Vif imaging: -3; TAG inh: -3

Results for COc1cc(NC(=O)COc2ccccc2Cl)ccc1NC(=O)c1cccs1 ?
Vif imaging: 0; A1 inh: 1

How did Cc1cc(C)nc(NC(=NCCc2c[nH]c3ccccc23)NC(=O)Nc2ccc(Cl)c(Cl)c2)n1 do in these assays?
Vif imaging: -2; A1 inh: 0; TAG inh: 67*; SR-BI uptake up: -48; SR-BI DiI inh: 48; TAG conf: 70*

How did CC12CC3CC(C)(C1)CC(C(=O)Nc1nncs1)(C3)C2 do in these assays?
Vif imaging: 0; A1 inh: 1; SR-BI uptake up: 12; SR-BI DiI inh: -12

Results for CC[C@@H](C)[C@H](NC(=O)Cc1c(C)c2cc3c(C)coc3c(C)c2oc1=O)C(=O)O ?
Vif imaging: -4; A1 inh: 1

How did CC(=O)c1ccc(S(=O)(=O)NCCOc2ccccc2)cc1 do in these assays?
Vif imaging: -1; TAG inh: -9

What do the screens show for `COC(=O)c1ccccc1-c1ccc(/C=N/NC(=O)c2cc3ccccc3o2)o1`?
Vif imaging: -8; A1 inh: 0; SR-BI uptake up: -12; SR-BI DiI inh: 12

How did CCCCNC(=O)c1cnc(Cc2c[nH]c3ccccc23)c(I)c1 do in these assays?
Vif imaging: -5; TAG inh: 65*; TAG conf: 15

How did O=C(CSc1nnc(-c2cccc(F)c2)o1)N1CCCC1 do in these assays?
Vif imaging: -10; A1 inh: 0

How did CC(Sc1nc(NCc2ccccc2)nc(N2CCOCC2)n1)C(=O)Nc1ccccc1 (configuration not stated) do in these assays?
Vif imaging: 28; A1 inh: 1; TAG inh: 70*; SR-BI uptake up: -9; SR-BI DiI inh: 9; TAG conf: 47*

How did CC(C)C[C@H]1CNC(=S)N1CC1CCCN1C[C@H](CC(C)C)N1C[C@H](CC(C)C)N(CC2CCCCCC2)C1=S (some centres not stated) do in these assays?
Vif imaging: -11; TAG inh: 62*; SR-BI uptake up: 13; SR-BI DiI inh: -13; TAG conf: 55*

What do the screens show for `COCCN1C[C@@H](CO)O[C@@H](n2cnc3c(NCCN(C)C)ncnc32)C1`?
TAG inh: -2

How did Cc1cc(NC(=O)CCC(=O)N(CCC(C)C)C(C(=O)NC2CCCC2)c2ccccc2C)no1 (configuration not stated) do in these assays?
Vif imaging: 15; A1 inh: 0

How did O=C(COC(=O)c1ccc([N+](=O)[O-])cc1)Nc1ccccc1C(=O)NC1CC1 do in these assays?
Vif imaging: 0; A1 inh: 0; TAG inh: 4; SR-BI uptake up: 0; SR-BI DiI inh: 0

Results for Cc1ccccc1NC(=O)CSc1nc(Nc2ccccc2)nc(N2CCOCC2)n1 ?
Vif imaging: -8; A1 inh: 0; TAG inh: 54*; SR-BI uptake up: -81; SR-BI DiI inh: 81*; TAG conf: 46*

How did COc1ccc(C(=O)NNC(=S)NC(=O)/C=C/c2cccs2)cc1 do in these assays?
Vif imaging: 13; A1 inh: -1; TAG inh: 1; SR-BI uptake up: -1; SR-BI DiI inh: 1

How did Cc1nc(CN2CCN(Cc3nc(C(c4ccccc4)c4ccccc4)no3)CC2)cs1 do in these assays?
Vif imaging: 1; A1 inh: 0; SR-BI uptake up: -12; SR-BI DiI inh: 12

How did COc1ccc(S(=O)(=O)N2N=C(C)Oc3ccccc3C2=O)cc1 do in these assays?
Vif imaging: 11; A1 inh: 1; TAG inh: 63*; SR-BI uptake up: -12; SR-BI DiI inh: 12; TAG conf: 54*

How did Cc1ccc(-c2cc(C(=O)OCC(=O)N(C)c3c(N)n(Cc4ccccc4)c(=O)[nH]c3=O)c3ccccc3n2)o1 do in these assays?
Vif imaging: -2; A1 inh: 0; TAG inh: 6; SR-BI uptake up: -18; SR-BI DiI inh: 18

What do the screens show for `C[C@@]12C(=O)Nc3ccc(Br)cc3C(=O)N1[C@H]1c3cc(Cl)ccc3OC[C@@H]1[C@@H]2c1ccccc1`?
Vif imaging: -8; A1 inh: 1; TAG inh: 52*; SR-BI uptake up: -19; SR-BI DiI inh: 19; TAG conf: 64*

How did CC(C)C[C@H](CO)N(Cc1ccccc1)S(=O)(=O)N(Cc1ccccc1)[C@@H](CO)CC(C)C do in these assays?
Vif imaging: -4; A1 inh: 1; TAG inh: 56*; SR-BI uptake up: 20; SR-BI DiI inh: -20; TAG conf: 46*

Results for CC(C)(C)c1ccc(Oc2ccc(NC(=O)c3ccccc3C(=O)O)cn2)cc1 ?
Vif imaging: 0; A1 inh: 0; TAG inh: 62*; TAG conf: 6

What do the screens show for `CC(C)CNC(=O)c1coc(=O)c(Br)c1`?
Vif imaging: -3; A1 inh: 0; TAG inh: 60*; SR-BI uptake up: 19; SR-BI DiI inh: -19; TAG conf: 17

What do the screens show for `CC(C)COc1ccc(C(=O)Nc2scc(-c3ccc(Cl)cc3Cl)c2C(N)=O)cc1`?
Vif imaging: -1; A1 inh: 0; TAG inh: 60*; SR-BI uptake up: -19; SR-BI DiI inh: 19; TAG conf: 39

Results for COC(=O)/C=C1\N/C(=N\c2nc(C)cc(C)n2)N(c2ccc(C)c(C)c2)C1=O ?
Vif imaging: -2; A1 inh: -1; SR-BI uptake up: 22; SR-BI DiI inh: -22

How did COc1cc(OC)c2c(-c3ccccc3)cc(=O)oc2c1C(CCN1CCCCC1)c1ccc2c(c1)OCO2 (configuration not stated) do in these assays?
Vif imaging: -4; A1 inh: 0; TAG inh: 58*; SR-BI uptake up: 10; SR-BI DiI inh: -10; TAG conf: 41*

Results for O=S(=O)(NCC(c1ccc2c(c1)OCO2)N1CCOCC1)c1ccc(Cl)cc1 (configuration not stated) ?
Vif imaging: -12; A1 inh: 0; TAG inh: 0; SR-BI uptake up: 21; SR-BI DiI inh: -21
